Screens (PubChem)
SIAE primary – human SIAE inhibitors, primary screen, biochemical, fluorescence polarization, FP-Rh probe, 1536-well HTS | inhibition, % at 9.66 µM | SIAE FP-Rh probe binding | Sialate O-acetylesterase (Homo sapiens), Q9HAT2 | 370,000 compounds, 0.69% hits;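 active means inhibition above a cutoff: mean of compounds within the control limits plus 3 SD of those, cut at about 17% in these data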;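 further: 0% = plate median of compound wells and 100% = probe without SIAE protein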
PRMT1 FP inh – PRMT1 methyltransferase inhibitors, primary screen, biochemical, fluorescence polarization; inhibition, % at 2.79 µM; recombinant PRMT1, activity-based probe fluorescence polarization; 370,000 compounds, 1.3% hits; AID 652257, 2013; Protein arginine N-methyltransferase 1 (Homo sapiens), Q99873;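 active means inhibition above about 21% made by adding two undisclosed values, limit read from the data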
RBBP9 inh – human RBBP9 inhibitors, primary screen, biochemical, fluorescence polarization, FP-Rh probe, HTS; inhibition, % at 7.94 µM; 220,000 compounds, 0.2% hits; AID 1515, 2009; Serine hydrolase RBBP9 (Homo sapiens), O75884; recombinant RBBP9;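 active means inhibition above the campaign mean of all tested compounds plus 3 SD, cut at about 14% in these data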;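 further: plate controls were DMSO wells with RBBP9 for no effect and wells lacking RBBP9 protein for full effect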
Target sequence (O75884 whole entry, looked up): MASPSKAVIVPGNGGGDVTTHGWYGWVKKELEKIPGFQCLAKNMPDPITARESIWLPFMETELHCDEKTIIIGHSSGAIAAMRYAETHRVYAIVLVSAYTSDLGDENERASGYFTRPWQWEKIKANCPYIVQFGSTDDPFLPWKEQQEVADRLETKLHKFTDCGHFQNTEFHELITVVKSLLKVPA
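Measured by: FP readout at 525/598 nm; material: recombinant human RBBP9; also added: Serine-hydrolase probe FP-Rh, 375 nM pre-mixing; medium: Tris buffer pH 8.0, NaCl, Pluronic; replication: one well per compound; doses: one concentration, 7.94 µM nominal, 0.794% DMSO; timing: preincubation 30 min plus labeling 45 min at 25 °C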
GSTO1 inh – inhibitors of recombinant GSTO1, primary screen, counter-screen for RBBP9 inhibitor project, biochemical, fluorescence polarization; Glutathione S-transferase omega-1 (Homo sapiens), P78417; activity-based probe fluorescence polarization; inhibition, % at 5.96 µM; 300,000 compounds, 1.1% hits; AID 1974, 2009;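 active means inhibition above the campaign mean inhibition plus 3 SD, cut at about 35% in these data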;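 further: 0% = GSTO1-1 with DMSO and 100% = wells lacking GSTO1-1 enzyme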
Target sequence (P78417 whole entry, looked up): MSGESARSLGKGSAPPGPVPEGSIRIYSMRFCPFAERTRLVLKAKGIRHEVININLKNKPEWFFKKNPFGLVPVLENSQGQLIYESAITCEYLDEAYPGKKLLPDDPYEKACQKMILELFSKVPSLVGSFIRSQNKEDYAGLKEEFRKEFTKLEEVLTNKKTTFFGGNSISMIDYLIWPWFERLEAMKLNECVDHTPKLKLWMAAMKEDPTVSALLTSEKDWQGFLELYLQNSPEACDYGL
PAD4 FP inh – human PAD4 inhibitors, primary screen, biochemical, fluorescence polarization, 1536-well format | AID 485272, 2010 | Protein-arginine deiminase type-4 (Homo sapiens), Q9UM07 | inhibition, % at 6.36 µM | 330,000 compounds, 0.41% hits | recombinant PAD4, RCA probe fluorescence polarization;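 active means percent inhibition above a cutoff equal to the mean of all tested compounds plus 3 SD, cut at about 15% in these data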;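 further: 0% = PAD4 with RCA probe and DMSO and 100% = probe without PAD4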
GSTO1 confirm – GSTO1 inhibitor hit confirmation, counter-screen for RBBP9 inhibitor project, biochemical, fluorescence polarization, triplicate. 2,400 compounds, 54% hits. shares compounds with GSTO1 inh. recombinant GSTO1, probe fluorescence polarization. inhibition, % at 5.96 µM;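 active means inhibition above the primary screen's cutoff, its mean inhibition plus 3 SD, cut at about 35% in these data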;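 further: loss of polarization as inhibitors block binding of rhodamine sulfonate ester activity probe; 0% = GSTO1 with DMSO and 100% = wells lacking GSTO1 enzyme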
GSTO1 ABPP inh – inhibitors of purified human GSTO1, late-stage follow-up, biochemical, gel ABPP, SE-Rh probe, percent inhibition. inhibition, % at 1 µM. AID 463110, 2010. shares compounds with GSTO1 inh. 130 compounds, 30% hits. recombinant GSTO1, gel ABPP SE-Rh probe fluorescence;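 active means inhibition of the enzyme GSTO1 above about 75%, limit read from the data; inactive means inhibition below that limit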
PAD4 confirm – human PAD4 inhibitors, confirmation, biochemical, fluorescence polarization. shares compounds with PAD4 FP inh. recombinant PAD4, RCA probe fluorescence polarization. inhibition, % at 6.36 µM. 1,200 compounds, 28% hits. AID 488796, 2010;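 active means mean inhibition across replicates above the hit cutoff set by the earlier primary screen, cut at about 15% in these data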;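 further: inhibitors block active-site labeling by the probe so polarization falls; 0% = PAD4 with probe and DMSO and 100% = probe without PAD4 enzyme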
SIAE inh conf – human SIAE inhibitors, retest, confirmation, biochemical, fluorescence polarization, FP-Rh probe, triplicate | 2,300 compounds, 13% hits | shares compounds with SIAE primary | inhibition, % at 9.66 µM | SIAE FP-Rh activity-based probe | AID 1117263, 2014;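 active means mean inhibition of the replicates above the hit cutoff set in the primary screen, cut at about 17% in these data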;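 further: 0% = SIAE with DMSO and probe and 100% = probe without SIAE; inhibitors lower polarization as more probe stays unbound to SIAE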
Starred values were filed as active, the others as inactive; / = no result shown; + = active, no number. This is a sample that favours compounds with a hit; in the whole collection about 2.7% have one here.

SMILES	SIAE primary	PRMT1 FP inh	RBBP9 inh	GSTO1 inh	PAD4 FP inh	GSTO1 confirm	SIAE inh conf	others
O=C(Nc1ccccc1)c1ccc2nc(-c3ccco3)c(-c3ccco3)nc2c1	22*	38*	8	57*	-19	13	-2
O=P(O)(O)CCP(=O)(c1ccccc1)c1ccccc1	-2	3	-2	6	-3	/	/
CNc1ccc2c3c(cccc13)C(=O)N(C)C2=O	70*	+	/	40*	95*	31	66*	PAD4 confirm=86*
CCOc1ccc(CNS(=O)(=O)c2ccc3c(c2)CC(=O)N3C)cc1	6	1	/	2	-1	/	/
CCOC(=O)[C@H]1[C@H]2COc3ccc(C)cc3[C@@H]2N2C(=O)CN(Cc3ccc(Cl)cc3)C(=O)[C@@]12C	-3	1	/	/	4	/	/
COc1ccc(N)c2c1C(=O)c1ccccc1C2=O	20*	-1	-7	14	33*	/	12	PAD4 confirm=10
COc1ccc2c(C)cc3n[nH]c(=S)n3c2c1	2	5	-8	3	22*	/	/	PAD4 confirm=16*
COC(=O)C(F)(Sc1c(C)n(C)n(-c2ccccc2)c1=O)C(F)(F)F (centres undefined)	1	6	-5	2	48*	/	/	PAD4 confirm=34*
CC1(C(=O)NS(=O)(=O)c2ccc3ccccc3c2)CCN1C(=O)CC1CCCCC1 (centres undefined)	-3	0	/	/	/	/	/
Oc1ccc(NCc2ccccc2OCc2ccccc2)cc1	39*	14	3	84*	-6	7	5
COc1ccc(-c2noc(CCC(=O)NCc3cccnc3)n2)cc1OC	1	-1	-10	1	4	/	/
Cc1c(C(c2cccc(O)c2)c2c(C)n(C)n(-c3ccccc3)c2=O)c(=O)n(-c2ccccc2)n1C	6	0	-7	0	1	/	/
O=[N+]([O-])c1ccccc1/C=N/n1c(C(F)(F)F)n[nH]c1=S	3	8	1	2	0	/	/
O=[N+]([O-])c1cc([N+](=O)[O-])c2nonc2c1Nc1ccc(O)cc1	21*	8	/	65*	55*	53*	2	PAD4 confirm=8
O=C(NCC(=O)N(c1ccc(F)cc1)C(C(=O)NC1CCCCC1)c1cccnc1)c1ccco1 (centres undefined)	-1	0	/	-2	-2	/	/
CN(C)S(=O)(=O)c1cccc(C(=O)Nc2ccccc2C(=O)NC2CC2)c1	-4	3	/	/	-1	/	/
COc1ccc(OC)c(N)c1	28*	2	7	46*	38*	14	14	PAD4 confirm=-4
O=C(NCCS(=O)(=O)N1CCCCC1)c1ccc2c(c1)OCO2	-1	-1	/	-3	1	/	/
NNC(=O)Nc1cccc(C(F)(F)F)c1	-5	8	0	-2	2	/	/
CCc1noc(C)c1C(=O)N1CCCSC1=Nc1ccccc1	-5	1	/	2	3	/	/
COC(=O)c1ccc(=O)c2nc3/c(=C/O)c(O)cc(=O)c3[nH]c12	47*	29*	8	75*	14	71*	28*
CC1CCN(C2=C(NS(=O)(=O)c3ccc(Cl)cc3)C(=O)c3ccccc3C2=O)CC1	8	-2	4	31	-7	/	/
Cc1c(NC(=O)CSc2nccn2C)c(=O)n(-c2ccccc2)n1C	6	-4	8	9	+	/	/	PAD4 confirm=-6
CN(C1=C(N2CCCCC2)C(=O)c2ccccc2C1=O)c1ccccc1	20*	3	7	50*	16*	8	14
O=C(CCl)N1c2ccccc2SCC1c1ccccc1 (centres undefined)	19*	-1	/	86*	4	94*	3	GSTO1 ABPP inh=75*
SMILES	SIAE primary	PRMT1 FP inh	RBBP9 inh	GSTO1 inh	PAD4 FP inh	GSTO1 confirm	SIAE inh conf	others
Cc1ccccc1N1C(=O)c2cccc3cccc(c23)C1=O	-8	1	/	6	-2	/	/
O=C(O)/C=C\C(=O)Nc1ccc(N2CCN(c3ccc(Cl)cc3)CC2)cc1	28*	3	5	59*	2	8	2
C(=N\N1CCN(c2ccccn2)CC1)/c1cccc2ccccc12	6	2	-8	6	5	/	/
O=c1c(O)cccc2cc(O)c(O)c(O)c12	24*	43*	1	51*	-7	72*	18*
CC(=O)Oc1ccc(-c2csc(Nc3cccc(C)n3)n2)cc1	3	1	/	-6	-2	/	/
Fc1ccccc1NC(=S)Nc1cccnc1	-1	-1	0	2	-7	/	/
CC1=Nc2cccc3cccc(c23)N1	12	7	5	29	-1	/	/
COc1ccc(C(=O)NNC(=S)NC(=O)c2cc(-c3ccccc3)nc3ccccc23)cc1	-9	4	-24	-62	15*	/	/	PAD4 confirm=6
C/C(=N\NC(=O)c1cc(O)ccc1O)c1cccc(NC(=O)c2cccc(Cl)c2)c1	33*	31*	/	56*	-9	17	20*
CC(=O)N=Cc1c(C)c(C#N)c(=O)n(C)c1O	2	11	5	19	-7	/	/
CCOc1ccc(-n2c(SCC(=O)Nc3ccc4c(c3)OCCO4)nnc2-c2ccncc2)cc1	-2	-5	/	/	/	/	/
Cc1cc(C)c(Nc2cc(S(=O)(=O)O)c(N)c3c2C(=O)c2ccccc2C3=O)c(C)c1	35*	15	7	80*	9	88*	29*
COc1ccc(OC)c(S(=O)(=O)Oc2ccc(N)c3ccccc23)c1	-2	19	/	35*	21*	/	/	PAD4 confirm=-10
O=C(O)/C=C\C(=O)Nc1ccc(N2CCN(c3ccc(F)cc3)CC2)cc1	33*	5	11	58*	24*	3	3	PAD4 confirm=4
CCCCC(=Nc1ccc(N)cc1)C1=C(O)C(C(=O)OC)C(C)(C)CC1=O (centres undefined)	44*	17	12	86*	75*	3	8	PAD4 confirm=2
COc1ccc(OCc2nnc3n2N=C(c2ccc(OC)cc2)CS3)cc1	-4	-2	-5	-6	0	/	/
O=C(COC(=O)c1ccc(S(=O)(=O)C(F)F)cc1)Nc1ccccc1C(=O)NC1CC1	1	-7	/	/	15*	/	/	PAD4 confirm=4
O=C(NC(=S)Nc1cccc([N+](=O)[O-])c1)c1ccco1	-7	-3	-2	-4	0	/	/
O=C1CC(c2ccccc2)SC(N(c2ccccc2)c2ccccc2)=N1 (centres undefined)	5	2	3	0	0	/	/
